Source: PubChem BioAssay (several laboratories)
HCV NS3 hel inh = blocks Hepatitis C virus NS3 helicase unwinding; inhibition, % at 10.9 µM; NS3 helicase DNA unwinding, Cy5 molecular beacon fluorescence; 290,000 tested, 0.56% active;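 active = inhibition above the mean of all tested compounds plus 3 SD, set per campaign, cut at about 35% in these data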;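 note: 0% = DMSO wells and 100% = thioflavine S control wells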
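System: NS3 helicase fragment of HCV / Schedule: 1 h at 25 °C / Control set: DMSO alone as 0% and 110 µM thioflavine S as 100% / Reagent: Cy5/quencher beacon DNA duplex and ATP to start / Technique: Cy5 fluorescence / Replication: singlicate / Evaluation: % inhibition of end-to-start signal ratio versus controls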
DAGLB inh = diacylglycerol lipase beta (human) inhibition; inhibition, % at 5.17 µM; HEK293T DAGLB membrane lysate, EnzChek fluorogenic substrate; 340,000 tested, 0.059% active; Q8NCG7; in the data active = inhibition above about 34%;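 note: 0% = enzyme with vehicle and 100% = wells lacking enzyme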
Target sequence (Q8NCG7 whole entry, looked up): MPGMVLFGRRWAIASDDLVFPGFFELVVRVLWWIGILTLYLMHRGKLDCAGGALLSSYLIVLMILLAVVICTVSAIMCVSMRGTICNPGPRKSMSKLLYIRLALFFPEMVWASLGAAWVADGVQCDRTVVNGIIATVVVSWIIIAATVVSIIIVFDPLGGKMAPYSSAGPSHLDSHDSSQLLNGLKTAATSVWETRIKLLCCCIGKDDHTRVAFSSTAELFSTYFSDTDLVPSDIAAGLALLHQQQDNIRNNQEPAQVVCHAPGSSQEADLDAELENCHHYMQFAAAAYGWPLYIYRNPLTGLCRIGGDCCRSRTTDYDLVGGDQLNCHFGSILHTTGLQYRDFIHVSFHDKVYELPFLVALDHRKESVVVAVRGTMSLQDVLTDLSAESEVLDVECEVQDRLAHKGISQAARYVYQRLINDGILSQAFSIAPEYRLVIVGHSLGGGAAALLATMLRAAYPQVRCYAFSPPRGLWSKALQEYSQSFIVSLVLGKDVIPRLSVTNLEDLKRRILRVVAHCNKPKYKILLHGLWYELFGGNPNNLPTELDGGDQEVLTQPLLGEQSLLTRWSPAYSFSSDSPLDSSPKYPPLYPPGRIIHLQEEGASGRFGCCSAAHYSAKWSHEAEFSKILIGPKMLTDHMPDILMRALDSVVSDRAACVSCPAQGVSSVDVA
GPR7 antag = antagonists of human GPR7 (neuropeptides B/W receptor 1) | GPR7-expressing cells, fluorescence antagonist assay | inhibition, % at 4.4 µM | 290,000 tested, 1.1% active; in the data active = inhibition above about 16%, passing the limit was not always enough;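 note: cells stimulated with the agonist NPW; 0% = agonist with vehicle and 100% = vehicle without agonist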
GRK2 aptamer HTS = human GRK2 inhibition via aptamer displacement. P25098. bead flow cytometry, FAM-aptamer displacement from GRK2. inhibition of aptamer binding, % at 10 µM. 330,000 tested, 0.59% active. AID 488847;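 active = inhibition of aptamer binding above 40%, roughly 3 SD of noise, on plates passing a quality check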;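 note: median bead fluorescence of bound FAM aptamer so fluorescent compounds give negative values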
DNA FID counter-1 = counter-screen for HCV NS3 helicase inhibitors: DNA intercalator displacement; DNA fluorescent intercalator displacement, fluorescence; inhibition, % at 7.9 µM; 290,000 tested, 0.17% active; AID 1845;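 note: 0% = vehicle and 100% = reference compound; higher means more ethidium bromide displaced from hairpin DNA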
HCV core dimer = blocks dimerization of HCV core protein. TR-FRET GST/Flag-core106 dimerization, 1536-well. inhibition, % at 5 µM. 300,000 tested, 0.33% active. AID 1899;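 active = inhibition above the mean of all tested compounds plus 3 SD, set per screening campaign, cut at about 45% in these data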
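System – GST-tagged and Flag-tagged HCV core protein residues 1-106 · Repeats – one well for each compound · Technique – TR-FRET 671 and 617 nm emission · Doses – one concentration, 5 µM, in 0.5% DMSO · Times – 4 h, 22.5 °C incubation · Also added – Eu donor and XL665 acceptor anti-tag antibodies · Measure – percent inhibition of core106 dimerization signal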
NS3 hel confirm = HCV NS3 helicase inhibition, confirmation assay. shares compounds with HCV NS3 hel inh. NS3 helicase DNA unwinding, Cy5 molecular beacon fluorescence. inhibition, % at 10.9 µM. 1,600 tested, 31% active. AID 1943;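 active = inhibition above the mean of all tested compounds plus 3 SD, cutoff set per campaign, cut at about 36% in these data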
DNA FID counter-2 = displaces DNA intercalator in HCV helicase counter-screen; shares compounds with HCV NS3 hel inh; DNA fluorescent intercalator displacement, fluorescence; inhibition, % at 7.9 µM; 1,600 tested, 4% active; AID 1945;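 note: 0% = vehicle and 100% = reference compound; higher means more displacement of ethidium bromide from the DNA hairpin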
FID counter DR = counter-screen for HCV NS3 helicase inhibitors: DNA intercalator displacement dose response. shares compounds with HCV NS3 hel inh. fluorescent intercalator displacement from DNA, fluorescence. IC50, µM. 120 tested, under 10 active; call rule not given here
* = called active by the depositor; · = no result shown. An excerpt weighted towards active compounds, which were near 2.2% of everything screened. Cut-off read from the data, not from the text of the source, unless noted: active = inhibition above about 37%; inactive = the rest.

SMILES	HCV NS3 hel inh	DAGLB inh	GPR7 antag	GRK2 aptamer HTS	DNA FID counter-1	HCV core dimer	NS3 hel confirm	DNA FID counter-2	others
COc1ccc(CCNC(=O)C(=O)Nc2ccc3c(c2)OCO3)cc1OC	-9	1	-10	2	0	1	·	·
Cc1ccccc1NC1c2ccccc2C(=O)N1Cc1ccco1 (stereo unspecified)	41*	2	-17	0	-26	4	-1	-4
Cc1ccc(C(C)C)c(OCCN(C)C)c1	2	1	-7	0	10	-3	·	·
CSCCC(NC(=O)c1cncc(Br)c1)C(=O)O (stereo unspecified)	40*	0	-11	4	-2	-1	0	-3
COC(=O)CCC(=O)c1ccn(S(=O)(=O)c2ccccc2)c1	-4	-3	-16	3	-11	-18	·	·
O=C1C(=O)N(c2ccccn2)C(c2ccc(Br)cc2)/C1=C(/O)c1ccc(Br)cc1 (stereo unspecified)	73*	3	-15	3	-38	·	85*	-28
O=C1C(=Cc2ccc(Br)o2)C(=O)c2ccccc21	45*	3	-6	7	-14	9	85*	28
COc1cc(NC(=O)C(=O)NNC(=O)C2CCCCC2)c(OC)cc1Cl	36*	2	-2	4	-16	-5	-12	-8
CC(=O)Nc1sc(N)nc1-c1ccccc1	7	2	2	3	-1	-10	·	·
CN(C)Cc1c(C(=O)N/N=C/c2cccc(OCc3c(F)cccc3Cl)c2)nnn1-c1nonc1N	0	-1	3	2	-6	21	·	·
COc1ccc(OC)c(C(C)NC(=O)C(C)n2cc([N+](=O)[O-])cn2)c1 (stereo unspecified)	·	0	·	0	·	·	·	·
NS(=O)(=O)c1ccc(NC(=S)NCc2ccccc2)cc1	0	-2	-4	0	2	3	·	·
COCCCN1C(=O)C(=O)/C(=C(/O)c2ccc(S(=O)(=O)N3CCCCC3)cc2)C1c1ccc(F)cc1 (stereo unspecified)	44*	-3	9	0	-49	3	-4	-29
O=C(COc1ccc(-c2ccccc2)cc1)N/N=C/c1ccccc1Br	12	-11	7	4	-4	27	·	·
CCNc1nnc(-c2ccc(C)cc2)o1	52*	1	-5	1	2	0	4	2
Cc1occc1-c1nnc(SCC(=O)N2CCCc3ccccc32)n1Cc1ccco1	45*	-1	4	·	-47	·	-7	-15
Cc1ccc(/C=C2/SC(=O)NC2=S)o1	53*	1	4	·	-5	·	38*	17
Oc1c(Br)cc(Cl)cc1C=Nc1ccc(N2CCOCC2)cc1	43*	·	2	6	5	-4	13	13
CN(C)c1ccc(N=C/C=C2/N(C)c3ccccc3C2(C)C)cc1	36*	11	-2	·	-3	·	-13	42*
OC(CNCc1ccco1)COc1ccccc1 (stereo unspecified)	0	2	-6	·	-2	·	·	·
Cc1ccc(S(=O)(=O)NCCC(=O)NCCc2ccc(S(N)(=O)=O)cc2)cc1C	·	-1	·	5	·	·	·	·
O=C(Cc1cccs1)N1CCN(S(=O)(=O)c2cc(Cl)ccc2Cl)CC1	·	0	·	0	·	3	·	·
CCN(CC)C(=O)C1CCCN(C(=O)c2oc3ccc(C)cc3c2C)C1 (stereo unspecified)	-3	0	-19	1	-29	1	·	·
CCOC(=O)C1=C(N)n2c(s/c(=C/c3ccco3)c2=O)=C(C(=O)OC)C1c1ccco1 (stereo unspecified)	41*	3	5	16	-20	17	-3	9
COc1ccc2c(c1)cc(C(=O)N/N=C/c1c(O)c(C(=O)O)cc3ccccc13)n2C	80*	7	7	0	-3	16	104*	14
SMILES	HCV NS3 hel inh	DAGLB inh	GPR7 antag	GRK2 aptamer HTS	DNA FID counter-1	HCV core dimer	NS3 hel confirm	DNA FID counter-2	others
Cc1ccc(S(=O)(=O)NC(=O)c2cc(C)n(C3CC3)c2C)cc1	38*	0	1	3	-22	-5	-18	-7
CCCCCCCCCCCCN1C/C(=C\C(=O)OCC)c2ccccc2S1(=O)=O	80*	-6	10	5	-28	-4	10	-22
CCCSc1nc(C)c(-c2csc(C(C#N)=C3CCCC3)n2)cc1C#N	52*	0	-8	0	-7	61*	30	31
CC(=O)Nc1ccc(OC(F)(F)C(F)C(F)(F)F)c(NC(C)=O)c1 (stereo unspecified)	-1	-1	1	0	4	-5	·	·
COc1ccc(N2CCN(C(c3ccccc3OC)c3nnnn3C3CCCC3)CC2)cc1 (stereo unspecified)	2	1	4	·	-19	·	·	·
CC(=O)c1cn(C)c(=O)c2ccccc12	16	·	16	2	-1	1	·	·
O=C(c1ccco1)N1CCN(C(=O)c2ccccc2[N+](=O)[O-])CC1	1	0	0	0	1	-1	·	·
CCOc1ncccc1C(=O)OCC(=O)Nc1ccc2c(c1)OCCO2	·	-5	·	0	·	·	·	·
Cc1ccc(/C=C/C(=O)c2ccccc(=O)c2O)c(C)c1	38*	18	2	4	-17	24	77*	17	FID counter DR=>79
Cc1ccc(C(=O)NC2CCCCCC2)cc1N1CCCC1=O	10	-1	7	2	-3	-2	·	·
COc1cc(NS(=O)(=O)c2cc(NC(C)=O)ccc2OC)c(OC)cc1NC(=O)c1ccccc1	·	1	·	·	·	·	·	·
Cc1cc([N+](=O)[O-])nn1Cc1ccc(C(=O)N/N=C/c2ccc(N(C)C)cc2)cc1	-11	1	-5	0	-10	-8	·	·
N#Cc1c(-c2cccs2)nc(SCc2ccc(Cl)cc2)[nH]c1=O	48*	14	-4	·	6	·	60*	35
CC[C@]12c3[nH]c4cc(CCC(=O)N(C)C)ccc4c3CCN1C(=O)[C@@H](CC(=O)NCc1cccc(C(F)(F)F)c1)C[C@@H]2C(=O)N1CCN(C(=O)c2ccco2)CC1	·	2	·	0	·	·	·	·
C=C1C[C@H](O)[C@@H]2[C@H](OC(=O)[C@H]2C)[C@H]2[C@H](C)[C@@H](O)C[C@@H]12	·	-2	·	3	·	·	·	·
COc1ccc(-c2nnn(CC(=O)N(Cc3ccco3)C(C(=O)NCC3CCCO3)c3ccco3)n2)cc1 (stereo unspecified)	45*	1	18	0	-37	6	-9	-32
CCN1CCN(C(=O)N(c2ccccc2)c2ccccc2)CC1	2	-1	4	1	-4	-7	·	·
CC(C)(C)C1CCc2[nH]nc(C(=O)O)c2C1 (stereo unspecified)	37*	1	-12	2	-15	12	-14	-1
N=C1/C(=C\c2ccc(SCc3ccco3)o2)C(=O)N=C2SC=NN12	53*	7	4	3	-2	2	63*	-1
